Reference: ChEMBL document CHEMBL4406821, “Novel dual inhibitors targeting CDK4 and VEGFR2 synergistically suppressed cancer progression and angiogenesis” (Eur J Med Chem, 2019)
Active and inactive are the calls of the source. The rule behind the calls is not given here.

Legend:
SiHa [1] = assay: Antiangiogenic activity against human SiHa cells xenografted in NOD/SCID BALB/c mouse assessed as reduction in CD31 expression at 40 mg/kg, po measured after 21 days by hematoxylin and eosin staining based immunohistochemistry; format: functional, organism-based
How it was run: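 Female NOD/SCID Balb/c mice, 6–8 weeks old, received 2×10^6 SiHa cells subcutaneously in the right flank. Once tumors reached 100 mm³, mice were randomized, 5 per group, and gavaged once daily for 21 days. Formalin-fixed, paraffin-embedded tumor sections were stained with Ki67 or CD31 antibody (1:100, 4 °C overnight), then biotin secondary and ABC-peroxidase/DAB, with hematoxylin counterstain.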

HeLa = assay: Induction of cell cycle arrest in human HeLa cells assessed as accumulation in G2/M phase at 80 nM incubated for 36 hrs by propidium iodide staining based flow cytometry; format: functional
How it was run: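 Cells were treated with graded concentrations for 36 h, then fixed overnight in 70% ice-cold ethanol at 4°C and resuspended in PBS. Staining used 50 µg/ml PI plus 5 µg/ml RNase at 37°C for 30 min. DNA content was analysed by FACS to give G0/G1, S and G2/M fractions.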

[2] = molecular target: Ribosomal protein S6 kinase alpha-5 (Homo sapiens) (UniProt O75582); assay: Inhibition of recombinant human MSK1 (2 to end residues) at 1 uM using GRPRTSSFAEGKK as substrate incubated for 40 mins in presence of [gamma-33P]-ATP by scintillation counting method relative to control
[3] = molecular target: MAP kinase-activated protein kinase 5 (Homo sapiens) (UniProt Q8IW41); assay: Inhibition of recombinant human full length PRAK at 1 uM using KKLRRTLSVA as substrate incubated for 40 mins in presence of [gamma-33P]-ATP by scintillation counting method relative to control
[4] = Toxicity in NOD/SCID BALB/c mouse xenografted with human SiHa cells assessed as effect on blood parameter by measuring PDW at 40 mg/kg, po administered once two days for 4 times by hematology analyzer; format: organism-based; conditions: in vivo
[5] = molecular target: Ephrin type-B receptor 4 (Homo sapiens) (UniProt P54760); assay: Inhibition of recombinant human EPhB4 (561 to end residues) at 1 uM using poly (Glu, Tyr) 4:1 as substrate incubated for 40 mins in presence of [gamma-33P]-ATP by scintillation counting method relative to control
[6] = molecular target: Epidermal growth factor receptor (Homo sapiens) (UniProt P00533); assay: Inhibition of recombinant human EGFR (696 to end residues) at 1 uM using poly(Glu, Tyr) 4:1 as substrate incubated for 40 mins in presence of [gamma-33P]-ATP by scintillation counting method relative to control
How it was run: (§1)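 Kinase panel profiling at 1 μM performed by Eurofins KinaseProfiler; percent inhibition reported as mean of two independent experiments.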

[7] = molecular target: Inhibitor of nuclear factor kappa-B kinase subunit alpha (Homo sapiens) (UniProt O15111); assay: Inhibition of recombinant human full length IKKalpha at 1 uM using peptide as substrate incubated for 40 mins in presence of [gamma-33P]-ATP by scintillation counting method relative to control
How it was run: (§2)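 Tested at a single 1 uM in an outsourced commercial kinase-profiling panel, read as percent inhibition. Each value is the mean of two independent experiments.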

[8] = molecular target: Serine/threonine-protein kinase 32A (Homo sapiens) (UniProt Q8WU08); assay: Inhibition of recombinant human full length STK32A at 1 uM using casein as substrate incubated for 40 mins in presence of [gamma-33P]-ATP by scintillation counting method relative to control
How it was run: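 Single-point inhibition at 1 uM measured in a commercial kinase profiling panel (KinaseProfiler); each value is the mean of two independent experiments.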

[9] = molecular target: Protein kinase C beta type (Homo sapiens) (UniProt P05771); assay: Inhibition of recombinant human PKCbeta1 (2 to end residues) at 1 uM using histone H1 as substrate incubated for 40 mins in presence of [gamma-33P]-ATP by scintillation counting method relative to control
Sequence of Protein kinase C beta type (Homo sapiens) (P05771 2-671 limits assumed): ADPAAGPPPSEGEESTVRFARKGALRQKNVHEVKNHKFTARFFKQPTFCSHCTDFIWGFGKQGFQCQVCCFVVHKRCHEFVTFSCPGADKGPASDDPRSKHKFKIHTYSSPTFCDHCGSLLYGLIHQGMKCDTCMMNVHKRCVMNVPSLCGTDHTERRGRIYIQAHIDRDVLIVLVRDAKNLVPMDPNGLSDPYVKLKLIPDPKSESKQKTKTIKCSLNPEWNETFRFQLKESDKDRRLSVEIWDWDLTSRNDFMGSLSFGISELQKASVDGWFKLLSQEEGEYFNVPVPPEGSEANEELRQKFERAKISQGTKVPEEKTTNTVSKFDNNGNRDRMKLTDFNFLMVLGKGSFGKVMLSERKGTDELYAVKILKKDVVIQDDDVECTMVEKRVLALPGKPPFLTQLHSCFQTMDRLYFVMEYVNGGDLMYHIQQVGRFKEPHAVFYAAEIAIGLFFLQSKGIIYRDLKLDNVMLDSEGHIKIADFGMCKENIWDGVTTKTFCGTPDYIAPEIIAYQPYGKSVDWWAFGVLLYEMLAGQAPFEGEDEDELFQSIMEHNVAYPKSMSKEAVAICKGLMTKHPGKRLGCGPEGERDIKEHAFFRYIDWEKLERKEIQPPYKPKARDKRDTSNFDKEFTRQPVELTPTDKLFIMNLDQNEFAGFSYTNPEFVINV

[10] = molecular target: G protein-coupled receptor kinase 5 (Homo sapiens) (UniProt P34947); assay: Inhibition of recombinant human full length GRK5 at 1 uM using casein as substrate incubated for 40 mins in presence of [gamma-33P]-ATP by scintillation counting method relative to control; how it was run: as §2
[11] = molecular target: Tyrosine-protein kinase receptor TYRO3 (Homo sapiens) (UniProt Q06418); assay: Inhibition of recombinant human RSE (451 to end residues) at 1 uM using KVEKIGEGTYGVVYK as substrate incubated for 40 mins in presence of [gamma-33P]-ATP by scintillation counting method relative to control
[12] = molecular target: T1, Vascular endothelial growth factor receptor 2 (Homo sapiens, UniProt P35968); assay: Inhibition of VEGFR2 in HUVEC cells assessed as reduction in Src phosphorylation at 20 to 40 nM incubated for 48 hrs by Western blot analysis; format: cell-based
T1 sequence (P35968 whole entry): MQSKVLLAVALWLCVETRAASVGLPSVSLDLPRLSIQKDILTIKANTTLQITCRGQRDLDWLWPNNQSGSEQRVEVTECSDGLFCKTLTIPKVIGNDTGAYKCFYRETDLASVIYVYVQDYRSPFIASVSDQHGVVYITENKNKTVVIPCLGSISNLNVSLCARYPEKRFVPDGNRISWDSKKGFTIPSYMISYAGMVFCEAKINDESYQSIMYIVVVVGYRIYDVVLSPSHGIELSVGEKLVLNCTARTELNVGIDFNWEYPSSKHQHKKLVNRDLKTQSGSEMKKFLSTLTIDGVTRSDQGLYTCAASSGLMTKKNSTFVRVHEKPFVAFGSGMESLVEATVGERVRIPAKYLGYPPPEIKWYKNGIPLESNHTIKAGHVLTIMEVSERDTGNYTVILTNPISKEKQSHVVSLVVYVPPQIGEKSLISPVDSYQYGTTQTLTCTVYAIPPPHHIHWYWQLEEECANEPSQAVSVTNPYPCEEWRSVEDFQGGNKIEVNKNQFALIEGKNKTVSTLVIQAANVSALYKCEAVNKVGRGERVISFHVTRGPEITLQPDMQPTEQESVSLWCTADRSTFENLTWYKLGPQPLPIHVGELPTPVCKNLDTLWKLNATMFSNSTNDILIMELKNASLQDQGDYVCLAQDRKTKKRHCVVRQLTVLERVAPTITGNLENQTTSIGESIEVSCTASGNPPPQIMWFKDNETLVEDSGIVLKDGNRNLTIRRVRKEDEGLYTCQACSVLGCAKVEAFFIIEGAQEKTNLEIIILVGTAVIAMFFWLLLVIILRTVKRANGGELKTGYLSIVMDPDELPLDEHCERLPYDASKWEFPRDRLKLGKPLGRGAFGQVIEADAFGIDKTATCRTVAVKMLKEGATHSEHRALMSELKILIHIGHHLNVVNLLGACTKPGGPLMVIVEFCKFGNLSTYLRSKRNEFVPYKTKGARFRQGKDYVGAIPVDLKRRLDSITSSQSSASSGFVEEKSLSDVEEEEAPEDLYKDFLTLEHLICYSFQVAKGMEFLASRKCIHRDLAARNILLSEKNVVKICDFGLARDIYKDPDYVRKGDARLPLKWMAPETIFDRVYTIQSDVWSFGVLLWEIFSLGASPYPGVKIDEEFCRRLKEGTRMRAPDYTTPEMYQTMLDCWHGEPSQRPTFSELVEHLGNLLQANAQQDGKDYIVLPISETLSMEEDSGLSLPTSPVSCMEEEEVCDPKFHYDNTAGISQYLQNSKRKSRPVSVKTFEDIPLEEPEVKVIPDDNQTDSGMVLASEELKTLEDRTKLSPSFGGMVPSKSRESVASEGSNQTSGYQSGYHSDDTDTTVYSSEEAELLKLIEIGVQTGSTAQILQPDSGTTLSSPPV
How it was run: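 HUVECs were maintained in 1640 medium with 10% FBS. They were treated with graded concentrations for 48 h, PBS-washed and lysed in RIPA buffer. Immunoblots were probed for total and phospho VEGFR2, STAT3, Akt, Erk1 and Src, each at 1:1000. β-actin served as loading control.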

[13] = molecular target: Serine-protein kinase ATM (Homo sapiens) (UniProt Q13315); assay: Inhibition of recombinant human full length ATM at 1 uM using GST-cMyc-p53 as substrate incubated for 40 mins in presence of [gamma-33P]-ATP by scintillation counting method relative to control
Sequence of Serine-protein kinase ATM (Homo sapiens) (Q13315 whole entry, the tested form may be a part): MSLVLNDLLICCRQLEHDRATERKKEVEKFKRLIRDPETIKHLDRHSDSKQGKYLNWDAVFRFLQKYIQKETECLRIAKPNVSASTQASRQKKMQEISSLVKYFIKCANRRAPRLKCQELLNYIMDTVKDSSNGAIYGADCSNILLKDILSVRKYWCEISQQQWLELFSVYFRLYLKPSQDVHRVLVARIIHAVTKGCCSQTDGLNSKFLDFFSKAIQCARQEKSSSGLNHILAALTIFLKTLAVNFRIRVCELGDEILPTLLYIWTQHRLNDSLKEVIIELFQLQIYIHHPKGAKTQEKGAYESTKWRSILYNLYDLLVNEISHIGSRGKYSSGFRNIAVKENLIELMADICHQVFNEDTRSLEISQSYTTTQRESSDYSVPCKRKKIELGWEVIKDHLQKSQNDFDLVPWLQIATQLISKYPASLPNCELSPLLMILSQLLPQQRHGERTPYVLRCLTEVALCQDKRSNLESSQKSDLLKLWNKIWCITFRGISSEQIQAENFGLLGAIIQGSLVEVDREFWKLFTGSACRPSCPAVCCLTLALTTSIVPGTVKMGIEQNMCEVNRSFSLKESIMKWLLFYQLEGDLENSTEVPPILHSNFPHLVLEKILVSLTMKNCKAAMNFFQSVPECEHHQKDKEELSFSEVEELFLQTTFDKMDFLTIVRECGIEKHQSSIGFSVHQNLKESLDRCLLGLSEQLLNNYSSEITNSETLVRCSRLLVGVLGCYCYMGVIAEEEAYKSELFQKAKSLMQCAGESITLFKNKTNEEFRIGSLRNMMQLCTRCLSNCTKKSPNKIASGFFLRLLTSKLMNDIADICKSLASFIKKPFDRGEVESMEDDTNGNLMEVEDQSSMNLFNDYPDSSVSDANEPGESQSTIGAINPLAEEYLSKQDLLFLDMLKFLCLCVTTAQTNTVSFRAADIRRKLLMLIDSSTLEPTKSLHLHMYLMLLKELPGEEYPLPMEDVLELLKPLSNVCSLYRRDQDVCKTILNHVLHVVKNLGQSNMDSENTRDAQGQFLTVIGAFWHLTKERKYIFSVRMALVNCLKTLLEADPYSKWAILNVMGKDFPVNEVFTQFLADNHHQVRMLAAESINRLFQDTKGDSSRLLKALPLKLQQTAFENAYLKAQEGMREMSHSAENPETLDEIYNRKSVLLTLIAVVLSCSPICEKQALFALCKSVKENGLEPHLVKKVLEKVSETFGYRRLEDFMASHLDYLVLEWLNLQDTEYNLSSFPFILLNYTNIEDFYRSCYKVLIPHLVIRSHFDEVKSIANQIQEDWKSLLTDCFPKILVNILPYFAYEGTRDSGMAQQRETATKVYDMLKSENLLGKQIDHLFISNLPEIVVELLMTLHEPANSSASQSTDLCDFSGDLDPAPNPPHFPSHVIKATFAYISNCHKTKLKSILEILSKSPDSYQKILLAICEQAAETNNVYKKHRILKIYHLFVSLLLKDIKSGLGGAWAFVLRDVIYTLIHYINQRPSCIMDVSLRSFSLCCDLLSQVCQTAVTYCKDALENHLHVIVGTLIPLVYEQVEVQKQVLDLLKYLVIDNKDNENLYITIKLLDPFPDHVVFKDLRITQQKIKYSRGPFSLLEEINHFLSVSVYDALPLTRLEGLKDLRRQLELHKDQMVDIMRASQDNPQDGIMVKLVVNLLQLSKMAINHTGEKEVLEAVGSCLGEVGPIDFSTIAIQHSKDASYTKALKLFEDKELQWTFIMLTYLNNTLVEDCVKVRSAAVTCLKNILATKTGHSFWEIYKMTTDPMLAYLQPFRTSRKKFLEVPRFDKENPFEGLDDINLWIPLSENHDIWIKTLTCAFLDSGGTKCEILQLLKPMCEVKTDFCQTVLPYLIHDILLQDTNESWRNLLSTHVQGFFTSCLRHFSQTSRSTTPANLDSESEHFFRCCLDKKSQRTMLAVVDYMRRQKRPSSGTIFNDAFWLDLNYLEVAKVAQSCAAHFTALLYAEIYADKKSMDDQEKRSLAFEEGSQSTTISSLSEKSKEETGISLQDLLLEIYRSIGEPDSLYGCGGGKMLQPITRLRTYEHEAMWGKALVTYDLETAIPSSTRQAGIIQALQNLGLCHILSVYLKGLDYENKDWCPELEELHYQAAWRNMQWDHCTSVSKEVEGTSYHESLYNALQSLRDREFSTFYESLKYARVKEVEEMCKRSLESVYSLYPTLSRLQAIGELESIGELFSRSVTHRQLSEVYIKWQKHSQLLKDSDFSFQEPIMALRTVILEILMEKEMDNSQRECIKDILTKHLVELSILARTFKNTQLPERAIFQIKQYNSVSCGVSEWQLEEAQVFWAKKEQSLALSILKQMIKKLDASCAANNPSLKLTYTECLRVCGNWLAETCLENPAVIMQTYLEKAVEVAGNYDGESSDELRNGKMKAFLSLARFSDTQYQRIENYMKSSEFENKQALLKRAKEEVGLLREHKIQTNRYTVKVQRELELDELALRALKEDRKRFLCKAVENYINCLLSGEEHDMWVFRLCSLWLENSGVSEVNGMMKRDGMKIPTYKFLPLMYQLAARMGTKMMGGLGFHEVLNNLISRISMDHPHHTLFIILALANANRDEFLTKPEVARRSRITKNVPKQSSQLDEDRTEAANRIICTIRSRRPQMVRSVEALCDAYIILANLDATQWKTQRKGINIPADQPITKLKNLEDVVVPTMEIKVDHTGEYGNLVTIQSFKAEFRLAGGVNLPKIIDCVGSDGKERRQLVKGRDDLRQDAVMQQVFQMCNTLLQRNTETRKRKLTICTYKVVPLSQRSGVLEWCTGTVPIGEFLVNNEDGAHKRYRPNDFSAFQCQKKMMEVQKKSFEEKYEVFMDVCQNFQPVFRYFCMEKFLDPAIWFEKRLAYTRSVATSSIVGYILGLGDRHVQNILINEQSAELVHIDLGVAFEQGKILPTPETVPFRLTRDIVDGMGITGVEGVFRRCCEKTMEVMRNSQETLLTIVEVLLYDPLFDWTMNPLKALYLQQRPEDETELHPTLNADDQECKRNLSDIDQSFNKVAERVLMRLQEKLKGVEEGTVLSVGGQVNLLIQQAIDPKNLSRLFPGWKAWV

[14] = molecular target: Ephrin type-A receptor 5 (Homo sapiens) (UniProt P54756); assay: Inhibition of recombinant human EPhA5 (655 to 956 residues) at 1 uM using poly(Glu, Tyr) 4:1 as substrate incubated for 40 mins in presence of [gamma-33P]-ATP by scintillation counting method relative to control
[15] = molecular target: Serine/threonine-protein kinase Nek1 (Homo sapiens) (UniProt Q96PY6); assay: Inhibition of recombinant human NEK1 (1 to 505 residues) at 1 uM using RLGRDKYKTLRQIRQ as substrate incubated for 40 mins in presence of [gamma-33P]-ATP by scintillation counting method relative to control
SiHa [16] = assay: Inhibition of colony formation in human SiHa cells at 40 to 80 nM incubated for 5 days by crystal violet staining based light microscopy; format: functional, cell-based
How it was run: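 4 × 10^3 cells per well were cultured with graded concentrations for 5 days. Cells were then fixed with 20% methanol, stained with 0.5% crystal violet and photographed by light microscopy.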

[17] = molecular target: Calcium/calmodulin-dependent protein kinase type 1D (Homo sapiens) (UniProt Q8IU85); assay: Inhibition of recombinant full length human CAMKIdelta at 1 uM using calmodulin as substrate incubated for 40 mins in presence of [gamma-33P]-ATP by scintillation counting method relative to control; how it was run: as §1
[18] = molecular target: T1, Vascular endothelial growth factor receptor 2; assay: Inhibition of recombinant human KDR (790 to end residues) at 1 uM using myelin basic protein as substrate incubated for 40 mins in presence of [gamma-33P]-ATP by scintillation counting method relative to control
[19] = molecular target: Serine/threonine-protein kinase 10 (Homo sapiens) (UniProt O94804); assay: Inhibition of recombinant human LOK (1 to 348 residues) at 1 uM using RLGRDKYKTLRQIRQ as substrate incubated for 40 mins in presence of [gamma-33P]-ATP by scintillation counting method relative to control

Structure (SMILES): COc1cc2nccc(Oc3ccc(NC(=O)C4(C(=O)Nc5ccc(F)cc5)CC4)cc3)c2cc1OC [CABOZANTINIB]
- inhibition (SiHa [1]): Active
- Activity (HeLa): Active

Structure (SMILES): Cc1ccc(NC(=O)C2(C(=O)Nc3ccc(Nc4ncc(F)c(-c5cc(F)c6nc(C)n(C(C)C)c6c5)n4)cc3)CC2)cc1
- inhibition [2]: 62%
- inhibition [3]: 1%
- Activity [4]: Non-Toxic
- inhibition [5]: 42%
- inhibition [6]: 28%
- inhibition [7]: 0%
- inhibition [8]: 0%
- inhibition [9]: 36%
- inhibition [10]: 0%
- inhibition [11]: 66%
- inhibition [12]: Active
- inhibition [13]: 2%
- inhibition [14]: 33%
- inhibition [15]: 72%
- inhibition (SiHa [16]): Active
- inhibition [17]: 1%
- inhibition [18]: 95%
- inhibition [19]: 93%
